Experiments:
[1] = Half life in mouse at 1 mg/kg, iv; type: ADME, organism-based; design: dose 1 mg/kg, route intravenous; conditions: in vivo
Procedure, shortened: (§1)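 Mouse PK: iv dose 1 mg/kg given as a solution in 80% PEG/10% EtOH; po dose 5 mg/kg given as a suspension in MCT (0.5% methylcellulose/0.2% Tween 80).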

[2] = Clearance in mouse at 1 mg/kg, iv; type: ADME, organism-based; design: dose 1 mg/kg, route intravenous; conditions: in vivo; procedure, shortened: as §1
[3] = (§2) AUC in mouse at 5 mg/kg, po; type: ADME, organism-based, Plasma; design: dose 5 mg/kg, route oral; conditions: plasma; procedure, shortened: as §1
[4] = Plasma protein binding in mouse; type: ADME, cell-free; conditions: read-out: PPB (converted)
[5] = Plasma protein binding in rat; type: ADME, cell-free; conditions: read-out: PPB (converted)
[6] = Volume of distribution at steady state in mouse at 1 mg/kg, iv; type: ADME, organism-based; design: dose 1 mg/kg, route intravenous; conditions: in vivo, read-out: Vdss; procedure, shortened: as §1
MCF7 = assay: Antiproliferative activity against human MCF7 cells expressing neo/Her2 after 3 days by CellTiter-Glo luminescent cell viability assay; conditions: MCF7, 72 h
[7] = Plasma protein binding in human; type: ADME, cell-free; conditions: read-out: PPB (converted)
PC-3 = assay: Antiproliferative activity against human PC3 cells after 3 days by CellTiter-Glo luminescent cell viability assay; conditions: PC-3, 72 h
[8] = (§3) Oral bioavailability in mouse at 5 mg/kg; type: ADME, organism-based; conditions: in vivo; procedure, shortened: as §1
Mus musculus [9] = assay: as §2; type: ADME, organism-based, Plasma; design: dose 5 mg/kg, route oral; conditions: in vivo; procedure, shortened: as §1
Mus musculus [10] = assay: as §3; type: ADME, organism-based; conditions: in vivo; procedure, shortened: as §1
Mus musculus [11] = assay: In vivo inhibition of mTORC2 in NCR nude mouse xenografted with human NCI-PC3 cells assessed as reduction in phosphorylated Akt level at 25 to 100 mg/kg, po administered as single dose relative to control; values are per cent of control; conditions: dose mg/kg 25-100
Mus musculus [12] = assay: In vivo inhibition of mTORC1 in NCR nude mouse xenografted with human NCI-PC3 cells assessed as reduction in phosphorylated S6RP level at 25 to 100 mg/kg, po administered as single dose relative to control; values are per cent of control; conditions: dose mg/kg 25-100
[13] = Selectivity ratio of Ki for human recombinant mTOR (1360-2549) over Ki for PI3Kalpha
[14] = molecular target: Serine/threonine-protein kinase mTOR (Homo sapiens, UniProt P42345); assay: Inhibition of human recombinant mTOR expressed in insect cells using 4E-BP1 substrate after 30 mins by fluorescence resonance energy transfer assay

Compound | half-life [1] | fraction unbound [4] | fraction unbound [5] | Vd [6] | IC50 (MCF7) | fraction unbound [7] | IC50 (PC-3) | further results
C[C@H]1COCCN1c1nc(-c2ccc(Nc3cccc(=O)[nH]3)cc2)nc2c1COC2(C)C | 132 min | 0.03 | 0.04 | 1.9 L/kg | 120 nM | 0.02 | 120 nM | clearance [2]: 44 mL/min/kg; AUC [3]: 0.31 µM·h; bioavailability [8]: 7%
CCNC(=O)Nc1ccc(-c2nc(N3C[C@H]4CC[C@@H](C3)O4)c3c(n2)[C@@](C)(CCO)OC3)cc1 | – | – | – | – | 160 nM | – | 66 nM | –
CCNC(=O)Nc1ccc(-c2nc(N3CCOCC3)c3c(n2)[C@@](C)(CC(C)(C)O)OC3)cc1 | – | – | – | – | 170 nM | – | 140 nM | –
CCNC(=O)Nc1ccc(-c2nc(N3CCOC[C@@H]3C)c3c(n2)[C@@](C)(CCO)OC3)cc1 | 20.4 min | 0.06 | 0.21 | 2.4 L/kg | 510 nM | 0.14 | 118 nM | AUC (Mus musculus [9]): 0.43 µM·h; F (Mus musculus [10]): 65%
CCNC(=O)Nc1ccc(-c2nc(N3CCOC[C@@H]3C)c3c(n2)[C@@](C)(CC2CC2)OC3)cc1 | – | – | – | – | 95 nM | – | 31 nM | –
CCNC(=O)Nc1ccc(-c2nc(N3C[C@H]4CC[C@@H](C3)O4)c3c(n2)[C@](C)(CCO)OC3)cc1 | 46.2 min | 0.11 | 0.26 | 2 L/kg | 22 nM | 0.27 | 17 nM | AUC (Mus musculus [9]): 0.78 µM·h; F (Mus musculus [10]): 50%
CCNC(=O)Nc1ccc(-c2nc(N3CCOCC3)c3c(n2)[C@@](C)(CCO)OC3)cc1 | – | – | – | – | 490 nM | – | 210 nM | –
CCNC(=O)Nc1ccc(-c2nc(N3CCOC[C@@H]3C)c3c(n2)[C@@](C)(CCC#N)OC3)cc1 | – | – | – | – | 100 nM | – | 41 nM | –
C[C@H]1COCCN1c1nc(-c2ccc(NC(=O)NCCO)cc2)nc2c1COC2(C)C | 25.2 min | 0.19 | 0.3 | 1.5 L/kg | 66 nM | 0.28 | 46 nM | clearance [2]: 53 mL/min/kg; AUC [3]: 0.81 µM·h; bioavailability [8]: 22%
CCNC(=O)Nc1ccc(-c2nc(N3CCOC[C@@H]3C)c3c(n2)C(C)(C)OC3)cc1 | 24 min | 0.05 | 0.08 | 1.4 L/kg | 52 nM | 0.14 | 78 nM | clearance [2]: 46 mL/min/kg; level, % of control (Mus musculus [11]): 15%; AUC [3]: 6.1 µM·h; level, % of control (Mus musculus [12]): 15%; bioavailability [8]: 140%
CCNC(=O)Nc1ccc(-c2nc(N3CCOCC3)c3sc(C(C)(C)O)cc3n2)cc1 | – | – | – | – | – | – | – | Ratio Ki [13]: 20; Ki [14]: 3 nM
CCNC(=O)Nc1ccc(-c2nc(N3CCOC[C@@H]3C)c3c(n2)[C@](C)(CO)OC3)cc1 | – | – | – | – | 192 nM | – | 95 nM | –
C[C@H]1COCCN1c1nc(-c2ccc(NC(=O)NC3COC3)cc2)nc2c1COC2(C)C | – | – | – | – | 480 nM | – | 160 nM | –
CCNC(=O)Nc1ccc(-c2nc(N3CCOC[C@@H]3C)c3c(n2)[C@](C)(CCN(C)C)OC3)cc1 | 34.2 min | 0.22 | 0.33 | 2.6 L/kg | 1100 nM | 0.41 | 220 nM | clearance [2]: 76 mL/min/kg; AUC [3]: 0.14 µM·h; bioavailability [8]: 6%
CCNC(=O)Nc1ccc(-c2nc(N3CCOCC3)c3c(n2)[C@](C)(CC(C)(C)O)OC3)cc1 | 16.2 min | 0.14 | 0.21 | 1 L/kg | 27 nM | 0.23 | 28 nM | AUC (Mus musculus [9]): 0.66 µM·h; F (Mus musculus [10]): 55%
CCNC(=O)Nc1ccc(-c2nc(N3CCOC[C@@H]3C)c3c(n2)[C@@](C)(CCOC)OC3)cc1 | – | – | – | – | 1200 nM | – | 284 nM | –

Compound | half-life [1] | fraction unbound [4] | fraction unbound [5] | Vd [6] | IC50 (MCF7) | fraction unbound [7] | IC50 (PC-3) | further results
C[C@H]1COCCN1c1nc(-c2ccc(NC(=O)NCCC#N)cc2)nc2c1COC2(C)C | – | – | – | – | 260 nM | – | 120 nM | –
CCNC(=O)Nc1ccc(-c2nc(N3CCOC[C@@H]3C)c3c(n2)[C@](C)(CCOC)OC3)cc1 | – | – | – | – | 130 nM | – | 62 nM | –
CCNC(=O)Nc1ccc(-c2nc(N3CCOC[C@@H]3C)c3c(n2)C(C)(C)OC3=O)cc1 | – | – | – | – | 220 nM | – | 60 nM | –
C[C@H]1COCCN1c1nc(-c2ccc(NC(=O)NC[C@@H](O)CO)cc2)nc2c1COC2(C)C | – | – | – | – | 1900 nM | – | 330 nM | –
CCNC(=O)Nc1ccc(-c2nc(N3CCOC[C@@H]3C)c3c(n2)[C@](C)(CC2CC2)OC3)cc1 | – | – | – | – | 340 nM | – | 100 nM | –
CCNC(=O)Nc1ccc(-c2nc(N3CCOCC3)c3c(n2)[C@](C)(CCO)OC3)cc1 | 42.6 min | 0.17 | 0.24 | 1.5 L/kg | 48 nM | 0.22 | 16 nM | AUC (Mus musculus [9]): 0.96 µM·h; F (Mus musculus [10]): 56%
CCNC(=O)Nc1ccc(-c2nc(N3CCOC[C@@H]3C)c3c(n2)[C@](C)(CC(C)(C)O)OC3)cc1 | 66 min | 0.09 | 0.22 | 1.3 L/kg | 75 nM | 0.18 | 18 nM | AUC (Mus musculus [9]): 0.63 µM·h; F (Mus musculus [10]): 53%
CCNC(=O)Nc1ccc(-c2nc(N3CCOCC3)c3c(n2)C(C)(C)OC3=O)cc1 | 12.6 min | 0.02 | 0.05 | 0.57 L/kg | 310 nM | 0.02 | 120 nM | AUC (Mus musculus [9]): 1.5 µM·h; bioavailability (Mus musculus [10]): 23%
CCNC(=O)Nc1ccc(-c2nc(N3CCOCC3)c3c(n2)[C@](C)(CO)OC3)cc1 | – | – | – | – | 280 nM | – | 220 nM | –
CCNC(=O)Nc1ccc(-c2nc(N3CCOC[C@@H]3C)c3c(n2)[C@@](C)(CC(C)(C)O)OC3)cc1 | 78 min | 0.15 | 0.12 | 2.7 L/kg | 29 nM | 0.34 | 130 nM | AUC (Mus musculus [9]): 0.65 µM·h; F (Mus musculus [10]): 73%
CCNC(=O)Nc1ccc(-c2nc(N3CCOC[C@@H]3C)c3c(n2)[C@](C)(CCC#N)OC3)cc1 | – | – | – | – | 193 nM | – | 74 nM | –
C[C@H]1COCCN1c1nc(-c2ccc(NC(=O)Nc3cnn(C)c3)cc2)nc2c1COC2(C)C | – | – | – | – | 160 nM | – | 52 nM | –
CCNC(=O)Nc1ccc(-c2nc(N3CCOC[C@@H]3C)c3c(n2)[C@@](C)(CO)OC3)cc1 | – | – | – | – | 530 nM | – | 450 nM | –
CCNC(=O)Nc1ccc(-c2nc(N3CCOCC3)c3c(n2)[C@@](C)(CO)OC3)cc1 | – | – | – | – | 1700 nM | – | 960 nM | –
CCNC(=O)Nc1ccc(-c2nc(N3CCOC[C@@H]3C)c3c(n2)[C@](C)(CCO)OC3)cc1 | 19.8 min | 0.06 | – | 1.5 L/kg | 15 nM | 0.13 | 15 nM | level, % of control (Mus musculus [11]): 15%; AUC (Mus musculus [9]): 0.59 µM·h; level, % of control (Mus musculus [12]): 15%; F (Mus musculus [10]): 110%
